Results from ChEMBL document CHEMBL2034847, “Discovery of Plasmodium vivax N-myristoyltransferase inhibitors: screening, synthesis, and structural characterization of their binding mode” (J Med Chem, 2012).

Columns and labels:
[1] = Inhibition of Plasmodium vivax recombinant N-myristoyltransferase using human pp60Src92-16 amino acids) as substrate; details: for Ki: read-out: Ki(app)
Outline: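 Recombinant P. vivax NMT in a 96-well fluorogenic NMT assay. Values are reported as apparent Ki, mean ± SD from duplicates.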

[2] = molecular target: T1, Glycylpeptide N-tetradecanoyltransferase 1 (Homo sapiens, UniProt P30419); experiment: Inhibition of human N-myristoyltransferase 1 using human pp60Src92-16 amino acids) as substrate; details: read-out: Ki(app)
T1 sequence (P30419 whole entry): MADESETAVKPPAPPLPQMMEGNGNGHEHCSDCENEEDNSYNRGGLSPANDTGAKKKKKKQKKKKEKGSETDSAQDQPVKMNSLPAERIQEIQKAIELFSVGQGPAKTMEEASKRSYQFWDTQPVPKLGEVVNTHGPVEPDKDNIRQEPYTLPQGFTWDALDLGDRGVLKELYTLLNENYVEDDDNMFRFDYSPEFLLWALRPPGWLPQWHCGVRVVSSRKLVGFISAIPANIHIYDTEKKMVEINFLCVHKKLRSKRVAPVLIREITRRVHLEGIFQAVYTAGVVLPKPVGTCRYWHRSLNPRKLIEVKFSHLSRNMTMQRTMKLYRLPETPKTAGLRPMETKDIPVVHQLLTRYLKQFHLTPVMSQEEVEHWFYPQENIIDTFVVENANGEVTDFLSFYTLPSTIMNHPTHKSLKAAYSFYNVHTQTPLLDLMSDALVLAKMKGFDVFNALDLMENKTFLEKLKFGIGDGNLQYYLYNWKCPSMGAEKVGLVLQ

[3] = molecular target: T2, Glycylpeptide N-tetradecanoyltransferase 2 (Homo sapiens, UniProt O60551); experiment: Inhibition of human N-myristoyltransferase 2 using human pp60Src92-16 amino acids) as substrate; details: read-out: Ki(app)
T2 sequence (O60551 whole entry): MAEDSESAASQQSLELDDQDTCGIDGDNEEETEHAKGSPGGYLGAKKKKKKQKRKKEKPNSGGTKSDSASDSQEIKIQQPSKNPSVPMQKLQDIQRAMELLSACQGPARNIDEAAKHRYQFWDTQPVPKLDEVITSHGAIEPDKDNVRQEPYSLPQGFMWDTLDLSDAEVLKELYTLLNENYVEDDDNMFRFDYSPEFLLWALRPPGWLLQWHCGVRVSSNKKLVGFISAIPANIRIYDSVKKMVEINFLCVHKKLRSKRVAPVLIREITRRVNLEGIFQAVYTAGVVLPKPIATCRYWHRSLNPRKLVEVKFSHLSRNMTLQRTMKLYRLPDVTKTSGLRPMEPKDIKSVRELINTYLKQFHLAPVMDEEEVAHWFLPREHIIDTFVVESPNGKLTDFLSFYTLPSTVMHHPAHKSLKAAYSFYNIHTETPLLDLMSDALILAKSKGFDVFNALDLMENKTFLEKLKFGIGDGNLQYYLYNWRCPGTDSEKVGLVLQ
Outline: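 Recombinant human NMT2 was tested in a fluorogenic plate assay adapted from a published NMT method. Apparent Ki values are the mean ± SD of duplicates.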

Compound `CCCCc1c(C)nc2ccc(OC)cc2c1SCCc1ccccc1` has a Ki [1] of over 100 µM.

`COc1ccc2nc(C)cc(SCCC#N)c2c1` showed a Ki [1] of over 100 µM, a Ki [2] of over 100 µM and a Ki [3] of over 100 µM.

In the case of `CCOC(=O)c1cnc2ccc(OC)cc2c1SCCC#N`, the Ki [1] is reported as 4.74 µM.

With `CCOC(=O)c1cnc2ccc(C(C)=O)cc2c1SCCC#N` the Ki [1] was over 100 µM.

Compound `CCOC(=O)c1cnc2ccc(F)cc2c1SCCC#N` has a Ki [1] of 7.77 µM and a Ki [3] of 37.5 µM.

In the case of `CCOC(=O)c1c(C)nc2ccccc2c1NCC#N`, the Ki [1] is reported as over 100 µM.

Work on `C#CCCSc1c(CCCC)c(C)nc2ccc(OC)cc12` yielded a Ki [1] of 11.6 µM, a Ki [2] of over 100 µM and a Ki [3] of over 100 µM.

With `CCCCc1c(C)nc2ccc(OC)cc2c1SCC#N` the Ki [1] was over 100 µM.

`CCc1c(C)nc2ccc(OC)cc2c1SCCC#N` gave a Ki [1] of 3.23 µM and a Ki [3] of 23.2 µM.

Work on `CCOC(=O)c1c(C)nc2ccccc2c1SCCC#N` yielded a Ki [1] of 24.4 µM and a Ki [3] of 41.5 µM.

Work on `CCOC(=O)c1cnc2ccc(Cl)cc2c1SCCC#N` yielded a Ki [1] of 10.4 µM, a Ki [2] of over 100 µM and a Ki [3] of over 100 µM.

Compound `CCCCc1c(C)nc2ccc(OC)cc2c1SCCCC#N` has a Ki [1] of 35.2 µM, a Ki [2] of 47.6 µM and a Ki [3] of 46.1 µM.

Compound `CCOC(=O)c1cnc2ccc(C)cc2c1SCCC#N` has a Ki [1] of 6.97 µM and a Ki [3] of over 100 µM.

Compound `CCOC(=O)c1cnc2ccc(C(C)O)cc2c1SCCC#N` (stereo not drawn) has a Ki [1] of over 100 µM.

In the case of `CCCCc1c(C)nc2ccc(OC)cc2c1SCCC#N`, the Ki [3] is reported as 11.4 µM.

For `CCCCc1c(C)nc2ccc(OC)cc2c1SCCCO`, the Ki [1] was 17.4 µM, the Ki [2] was over 100 µM and the Ki [3] was over 100 µM.

`CCOC(=O)c1cnc2ccccc2c1SCCC#N` gave a Ki [1] of 24.4 µM, a Ki [2] of over 100 µM and a Ki [3] of over 100 µM.

Work on `COc1ccc(CNc2sc3c(c2C#N)CC(C)(C)OC3)cc1` yielded an IC50 [1] of 26.4 µM.

`CCCc1nc2ccccc2c(SCCC#N)c1C(=O)OCC` gave a Ki [1] of over 100 µM, a Ki [2] of over 100 µM and a Ki [3] of over 100 µM.

In the case of `CCN(CC)Cc1c(O)ccc2ccccc12`, the IC50 [1] is reported as 26.3 µM.

`CCc1ccc2c(c1)S(=O)(=O)C(C(F)(F)F)CO2` (stereo not drawn) gave an IC50 [1] of 11.4 µM.

For `CCOC(=O)c1c(CC)nc2ccccc2c1SCCC#N`, the Ki [1] was 60.6 µM, the Ki [2] was 47.9 µM and the Ki [3] was 94.2 µM.

Work on `CCCCc1c(C)nc2ccccc2c1SCCC#N` yielded a Ki [1] of 2.46 µM, a Ki [2] of over 100 µM and a Ki [3] of over 100 µM.

In the case of `CCCCc1c(C)nc2ccc(Br)cc2c1SCCC#N`, the Ki [1] is reported as 21.6 µM, the Ki [2] is reported as over 100 µM and the Ki [3] is reported as over 100 µM.
